# Assay outcomes as filed in PubChem BioAssay.
# GalR3 antagonist: antagonists of human GalR3; inhibition, % at 3 µM; AID 651719; O60755; HEK293 GalR3-CNG cAMP membrane potential fluorescence; galR3 body fused to GalR1 C-terminus; hit rate 0.44% among 360,000;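 active means inhibition above the screen-wide average plus 3 SD, cut at about 13% in these data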;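 further: forskolin and galanin both at EC90 stimulate the cells; cAMP rise reported by CNG channel membrane potential dye signal; 0% = forskolin plus galanin with DMSO and 100% = forskolin alone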
# Target sequence (O60755 1-299 limits assumed): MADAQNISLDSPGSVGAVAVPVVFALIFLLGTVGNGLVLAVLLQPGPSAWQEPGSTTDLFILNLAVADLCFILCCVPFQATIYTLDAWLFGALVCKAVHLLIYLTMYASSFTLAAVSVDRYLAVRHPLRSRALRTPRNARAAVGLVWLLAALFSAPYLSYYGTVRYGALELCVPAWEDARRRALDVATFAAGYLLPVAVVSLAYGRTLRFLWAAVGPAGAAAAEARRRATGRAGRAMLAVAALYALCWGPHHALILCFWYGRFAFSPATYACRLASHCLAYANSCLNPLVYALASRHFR
# COUP-TFII inh: blocks human COUP-TFII nuclear receptor; P24468; HEK293T NGFI-A luciferase reporter, luminescence; inhibition, % at 8.6 µM; hit rate 0.7% among 370,000;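 active means inhibition above a per-plate cutoff, mean inhibition of test wells between control levels plus 3 SD, cut at about 38% in these data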;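 further: cells cotransfected with COUP-TFII expression vector driving the NGFI-A reporter; 0% = median of COUP-TF2 test wells and 100% = reporter-only cells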
# NR2E3 ag-1: agonists of human nuclear receptor NR2E3; Q9Y5X4; GST-NR2E3/biotin-RetCOR TR-FRET, 1536-well; inhibition of corepressor binding, % at 4.78 µM; hit rate 0.12% among 320,000; AID 2300;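 active means percent inhibition above the cutoff of mean plus 3 SD of all tested compounds, set per screening campaign, cut at about 20% in these data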;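 further: 0% = DMSO wells and 100% = biotin wells as full block of FRET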
# Target sequence (Q9Y5X4 whole entry, looked up): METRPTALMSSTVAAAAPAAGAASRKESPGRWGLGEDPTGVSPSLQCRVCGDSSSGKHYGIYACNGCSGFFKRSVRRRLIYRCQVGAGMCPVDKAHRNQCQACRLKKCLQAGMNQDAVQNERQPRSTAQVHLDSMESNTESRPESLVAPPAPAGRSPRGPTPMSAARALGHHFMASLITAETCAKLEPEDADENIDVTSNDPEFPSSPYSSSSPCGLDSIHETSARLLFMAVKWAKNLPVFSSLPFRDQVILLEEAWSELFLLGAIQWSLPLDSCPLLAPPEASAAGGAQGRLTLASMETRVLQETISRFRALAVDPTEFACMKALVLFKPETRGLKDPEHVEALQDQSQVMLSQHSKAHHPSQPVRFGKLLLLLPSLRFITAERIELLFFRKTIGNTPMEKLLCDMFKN
#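 Material: NR2E3–RetCOR corepressor complex / Amount: 1.35 nM GST-NR2E3 / Medium: Tris pH 7.5 / Compound: single nominal compound dose of 4.8 µM / Incubation: 5 h at 4 °C / Technique: TR-FRET, Eu(K)-anti-GST donor, streptavidin-D2 acceptor, ex 340, em 617/671 nm / Read-out basis: percent loss of FRET ratio relative to control wells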
# SMARCA2 act: SMARCA2 function activation, primary screen; MG213 cells, MMTV-luciferase reporter, dexamethasone, overnight; hit rate 1% among 370,000; AID 652017; activation, % at 9.1 µM; in the data active means activation above about 7.8%;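 further: 0% = vehicle wells and 100% = reference activator wells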
# NR2E3 ag-2: activates human NR2E3 receptor; Q9Y5X4; CHO-S Gal4-NCOR/VP16-NR2E3 two-hybrid, luciferase; inhibition of corepressor binding, % at 3.98 µM; hit rate 0.35% among 360,000; AID 602229;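 active means inhibition above the mean of all tested compounds plus 3 SD, cut at about 70% in these data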;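 further: 0% = DMSO with NR2E3 transfected cells and 100% = cells lacking NR2E3 construct; higher means lower luciferase signal from less NR2E3 corepressor binding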
# Gal4-VP16 ctr: VP16 inhibition counter-screen for COUP-TFII | AID 687007 | inhibition, % at 8.5 µM | hit rate 25% among 2,500 | HEK293 Gal4-VP16 luciferase reporter, luminescence | shares compounds with COUP-TFII inh; in the data active means inhibition above about 13%
# COUP-TFII conf: COUP-TFII (NR2F2) inhibition, confirmation assay | shares compounds with COUP-TFII inh | HEK293 NGFI-A luciferase reporter, luminescence | inhibition, % at 8.5 µM | hit rate 45% among 2,500;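 active means mean inhibition over three repeats above a set limit taken from the earlier primary screen, cut at about 38% in these data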;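 further: 100% = cells given the luciferase reporter alone without the COUP-TF2 vector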
# * hit, by the source's call; . = no result given. A selection: hits, their analogues and other compounds. The true share with any hit is near 2.2%.
SMILES,GalR3 antagonist,COUP-TFII inh,NR2E3 ag-1,SMARCA2 act,NR2E3 ag-2,Gal4-VP16 ctr,COUP-TFII conf
CC(C)(C)c1ccc(C(=O)N2CCCCCC2=O)cc1,-1.6,85.8*,0.5,-9.8,45.2,80.6*,76.4*
COc1ccc(-c2cnc3c(NC(C)=O)cc(-c4cccc(C(=O)NCCN(C)C)c4)cn23)cc1OC,-1.7,-34.3,.,4.1,-1.9,.,.
O=C(CNC(=O)c1ccccc1Cl)c1ccccc1,-7.6,-47.5,1.7,5.0,-89.2,.,.
O=C(Nc1nc(-c2ccccc2)cs1)c1ccc(S(=O)(=O)N2CCc3ccccc32)cc1,-6.5,50.7*,-3.4,-4.0,-1.7,4.9,12.4
CCOc1ccc(NC(=O)CN2CCCN(c3ccc(OC)cc3)CC2)cc1,.,0.0,.,-2.6,.,.,.
COc1ccc(CC(=O)Nc2cccc(-c3nnc(-c4cccc(C)c4)o3)c2)cc1OC,3.0,53.3*,2.9,-1.4,14.7,-20.0,10.9
CCc1nnc(NC(=O)c2n[nH]c(=O)c3ccccc23)s1,-6.3,1.2,-1.6,-0.6,-27.2,.,.
CCOC(=O)[C@]12CCCC=C1N(Cc1ccc(OC)cc1)C(=O)[C@@H]2CC(=O)N1CCN(C(=O)C2CC2)CC1,.,16.5,.,-2.4,.,.,.
COC(=O)[C@]12C[C@H](CC(=O)NCC3CCCCC3)C(=O)N(Cc3ccccc3)C1=C[C@H](COCc1ccccc1)O[C@@H]2C,.,-0.3,.,-2.5,.,.,.
CCOC(=O)c1c(-c2ccsc2)csc1N,-0.9,1.4,2.7,0.5,1.5,.,.
CC(C)(C)c1ccc(OCCC(=O)OCC(=O)NC2CC2)cc1,-4.3,42.8*,-0.4,-7.0,-18.7,16.8*,3.6
COc1ccc(COC(=O)C2=C(C)NC(=O)NC2c2ccc(F)cc2)cc1 (stereo not drawn),-3.9,39.0*,0.5,-2.2,-26.0,-4.9,7.1
C[C@@H]1C[C@@H]2O[C@H]2CCCCC(=O)Cc2cc(O)cc(O)c2C(=O)O1,.,63.5*,.,-9.4,.,59.2*,65.4*
C[C@H]1[C@@H](N(C)CC2CCCCC2)CC[C@@]23CCCN2C(=O)CCC[C@@H]13,.,0.2,.,.,.,.,.
Cc1ccc(-n2c(COc3ccccc3)nnc2SCC(=O)Nc2ccc3c(c2)OCO3)cc1,.,-2.4,.,1.3,.,.,.
C/C(=N/NC(=O)CN(c1ccccc1)S(=O)(=O)c1ccccc1)c1ccccc1O,-1.4,41.0*,0.6,-2.8,5.0,-8.0,2.7
CCn1c(=O)[nH]n(C/C(C)=C\c2c[n+](Cc3ccc4c(c3)OCO4)c(N)[nH]2)c1=O,.,-8.3,.,.,.,.,.
O=C(NC1CCCC1)c1ccc(COc2ccccc2)o1,.,-16.7,.,-1.3,.,.,.
Brc1ccccc1-c1nc2c3ccccc3ncn2n1,-1.9,-31.5,0.9,1.3,-103.0,.,.
Cc1csc(CNc2ncnc3ccc(-c4ccoc4)cc23)c1,-2.3,39.9*,1.7,-1.9,-90.1,7.9,31.5
O=C(NN=C1C2CC3CC1CC(Cl)(C3)C2)c1cccs1,-2.1,-21.5,-0.6,7.5,-106.7,.,.
CCN1CCS/C1=C\C=C\C1=[N+](CC)CCS1,15.4*,68.1*,.,-8.4,13.9,11.8,63.6*
Cc1ccc(N(NC(=O)C(O)(c2ccccc2)c2ccccc2)C(=O)CCl)cc1,-4.3,1.6,1.7,-9.4,-1.1,.,.
O=C(c1cccs1)C1CCN(c2ncnc3sccc23)CC1,.,75.8*,.,.,.,11.9,68.5*
O=C(Nc1ccc(Oc2ccccc2)cc1)C1CCCN1S(=O)(=O)c1cccc2cccnc12 (stereo not drawn),.,41.8*,.,-5.5,.,12.5,35.2
SMILES,GalR3 antagonist,COUP-TFII inh,NR2E3 ag-1,SMARCA2 act,NR2E3 ag-2,Gal4-VP16 ctr,COUP-TFII conf
O=S1(=O)c2c(cccc2N2CCC[C@@H]2CO)O[C@@H]2CCN1C2,.,0.4,.,-1.2,.,.,.
Cc1cc(C)n(-c2ccc(C(=O)Nc3ccc(C)c(S(=O)(=O)N4CCOCC4)c3)cc2)n1,-6.8,50.6*,2.9,0.0,-7.8,-1.2,25.7
CN1C(=O)C2(NCCc3c2[nH]c2ccccc32)c2ccccc21 (stereo not drawn),-1.1,6.9,1.8,-2.1,-1.8,.,.
Nc1cc(=O)[nH]c(SCc2ccc(Cl)cc2Cl)n1,3.2,48.2*,-2.5,-6.6,11.3,15.9*,33.8
CCN(CC)c1ccc(NS(=O)(=O)c2cn(C)c(=O)n(C)c2=O)c(C)c1,.,78.4*,-4.0,-0.8,-10.3,-13.1,-7.1
O=C1CCCN2N=C(SCC(=O)Nc3cccc(C(F)(F)F)c3)SC2=N1,-1.0,52.6*,-1.9,-4.8,-39.3,-0.4,50.3*
Cc1ccc(-c2c[n+]3c(n2-c2ccccc2)CCC3)cc1,-1.6,60.5*,2.7,-10.6,0.3,-1.9,34.0
COc1ccc(C(=O)Nc2ccc(N3CCCCCC3)cc2)cc1S(=O)(=O)N1CCOCC1,-3.6,48.9*,5.5,-4.4,-14.0,-1.9,35.9
N#Cc1cc(-c2ccccc2)[nH]c1-c1nccc2ccccc12,-4.8,49.8*,2.9,-3.2,-13.3,-3.9,13.3
CN(C)c1ccc(C=C2SC(=S)N(Cc3ccco3)C2=O)cc1,-4.7,39.5*,.,-2.8,-11.8,-18.4,-1.5
O=C(NCCc1nc2ccccc2n1CCOc1ccc2cccnc2c1)C1CCCCC1,.,11.6,.,.,.,.,.
CNc1nc(-c2ccc(OC)cc2)c(-c2ccc(OC)cc2)s1,-2.7,40.8*,2.2,-1.9,-25.1,-16.5,-13.3
Fc1cccc(CNC(=S)OC2CCC23CCC(c2ccccc2)CC3)c1 (stereo not drawn),.,2.7,.,-1.8,.,.,.
CCOc1ccc(NC(=S)NC(=O)c2c(Br)cnn2C)c([N+](=O)[O-])c1,-1.2,-7.4,0.3,-2.4,-27.1,.,.
Cc1nc(NC(=O)CN2CCOCC2)sc1-c1ccccc1,-4.4,-36.1,2.9,3.4,-77.4,.,.
C#CCNC(=O)C[C@H]1C[C@@]2(C(=O)OC)C(=C[C@H](C3CCCC3)O[C@@H]2C)N(CCC2=CCCCC2)C1=O,.,13.3,.,-3.2,.,.,.
CNC(=O)NC(=O)C(C)OC(=O)c1c2c(nc3ccccc13)/C(=C/c1cccs1)CC2 (stereo not drawn),-2.1,45.7*,1.3,0.9,-54.9,-36.8,-15.0
C[C@@H]1C[C@H]2O[C@@H]2/C=C\C=C\C(=O)Cc2cc(O)cc(O)c2C(=O)O1,.,85.7*,.,-7.1,.,38.1*,5.2
CCOC(=O)c1ccc(NC(=O)c2cccc(S(=O)(=O)N3CCOCC3)c2)cc1,-2.9,38.2*,3.1,-1.5,18.1,-2.4,23.1
